Assay outcomes: PubChem BioAssay, Sanford-Burnham Center for Chemical Genomics
An excerpt weighted towards active compounds, which were near 1.5% of everything screened.
APJ agonist: APJ receptor agonism. P35414. CHO-K1 APJ PathHunter beta-arrestin, luminescence; 0% DMSO wells, 100% apelin. activation, % at 20 µM. actives 0.11% (n = 330,000). AID 2520;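 active = activation more than six SD over the plate average, tested at 20 µM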;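 note: 0% = DMSO alone and 100% = apelin-13 at 10 nM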
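Assay system: CHO-K1 APJ beta-arrestin complementation cell line / Compound: single test compound dose, 20 µM final, 1% DMSO / Times: overnight seeding, 90 min compound at 25 °C, 1 h detection / Technique: beta-gal luminescence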
CXCR6 inh: CXCR6 (human) receptor inhibition | CHO-K1 PathHunter CXCR6 beta-arrestin, luminescence | inhibition, % at 20 µM | actives 0.36% (n = 360,000); in the data active = inhibition above about 34%, passing the limit was not always enough;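 note: antagonist mode with CXCL16 agonist at 10 nM final; 0% = 10 nM CXCL16 with DMSO and 100% = unstimulated wells without agonist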
APJ antag: APJ receptor antagonism | CHO-K1 APJ beta-arrestin complementation, luminescence | inhibition, % at 20 µM | actives 0.32% (n = 330,000);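 active = inhibition above about 40% at 20 µM, limit read from the data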;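 note: cells challenged with 10 nM apelin-13 agonist together with compound; plate controls were apelin-13 plus DMSO wells for no effect and DMSO wells lacking apelin-13 for full effect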
CCR6 antag: antagonists of human CCR6 receptor. actives 0.49% (n = 340,000). CHO-K1 CCR6 PathHunter beta-arrestin, luminescence, CCL20-stimulated. P51684. AID 493098. inhibition, % at 20 µM;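 active = compounds whose inhibition of the agonist-driven luminescence signal at 20 µM reaches about 50%, limit read from the data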;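 note: cells stimulated with CCL20 at 14 nM final; plate controls were DMSO with CCL20 for no effect and DMSO without agonist for full effect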
Target sequence (P51684 whole entry, looked up): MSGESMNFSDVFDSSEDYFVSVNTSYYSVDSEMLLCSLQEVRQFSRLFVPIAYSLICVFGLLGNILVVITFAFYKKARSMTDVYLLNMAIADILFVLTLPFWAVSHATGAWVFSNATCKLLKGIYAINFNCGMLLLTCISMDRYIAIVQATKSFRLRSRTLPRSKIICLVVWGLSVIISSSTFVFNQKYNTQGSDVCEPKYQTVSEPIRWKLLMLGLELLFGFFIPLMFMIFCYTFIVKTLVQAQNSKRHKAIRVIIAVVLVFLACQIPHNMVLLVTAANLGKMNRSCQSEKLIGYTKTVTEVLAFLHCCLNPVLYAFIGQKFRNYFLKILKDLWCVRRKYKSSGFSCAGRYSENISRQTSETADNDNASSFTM
EBI2 antag: antagonists of human EBI2 receptor | P32249 | EBI2 beta-arrestin recruitment, luminescence, 7a,25-OHC stimulated | inhibition, % at 5 µM | actives 0.81% (n = 360,000) | AID 651636; in the data active = inhibition above about 38%;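 note: enzyme fragment complementation signal reports receptor beta-arrestin coupling in cells; 0% = agonist plus DMSO wells and 100% = wells without agonist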
EBI2 antag conf: confirmation of human EBI2 receptor antagonists; EBI2 beta-arrestin luminescence, 7a,25-OHC antagonism; AID 651997; inhibition, % at 5 µM; shares compounds with EBI2 antag; actives 29% (n = 2,400);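 active = inhibition of at least 50%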
EBI2 ag: EBI2 agonism counter-screen; shares compounds with EBI2 antag; EBI2-expressing cells, agonist mode, luminescence, 60 min; 0% vehicle, 100% 7α,25-dihydroxycholesterol control; activation, % at 5 µM; 2,400 tested, under 10 active; AID 652000;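 active = activation of at least 50%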
bGal counter: inhibits E. coli beta-galactosidase, counter-screen for EBI2 antagonists; purified beta-galactosidase, luminescent Galacton Star, 15 min; actives 1% (n = 2,400); inhibition, % at 5 µM; shares compounds with EBI2 antag;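 active = replicate-average signal at least 3 plate SD below neutral wells, shown as high inhibition, flagging enzyme-inhibiting false positives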;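 note: 0% = DMSO wells with enzyme and 100% = wells lacking enzyme; higher means stronger loss of beta-gal luminescence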
* marks the source's active call; other numbers are inactive results; . = no result shown.

SMILES | APJ agonist | CXCR6 inh | APJ antag | CCR6 antag | EBI2 antag | EBI2 antag conf | EBI2 ag | bGal counter
COc1ccc(OCC(=O)N2CCN(c3cccc(Cl)c3)CC2)cc1 | 2 | 4 | 0 | 8 | 86* | 71* | -1 | -14
COc1ccc(-n2c(-c3ccco3)nc3c(cnn3-c3ccc(C)cc3)c2=O)cc1 | 1 | 7 | 8 | 4 | 43* | 38 | 0 | 0
CC(C)c1ccccc1OCCNC(=O)c1cncc(Br)c1 | -3 | -1 | -21 | 9 | 47* | 16 | -2 | -7
Cc1cc2oc(C(=O)N3CCN(CCc4ccccn4)CC3)c(C)c2cc1C | 9 | -7 | 4 | 3 | 50* | 32 | 1 | 2
CC(C)(C)OC(=O)N(Cc1ccccc1)Cc1ccccc1OCc1ccc(NC(=O)C2CCC2)cc1 | . | 8 | . | 5 | 1 | . | . | .
C=CCN(C(=O)CNC(=O)c1cccs1)C(C(=O)NC1CCCCC1)c1cccnc1 (stereo unspecified) | -1 | 5 | -2 | 16 | -14 | . | . | .
O=C(CN1CCN(CC(=O)c2ccccc2)CC1)c1ccccc1 | . | 12 | . | 16 | 11 | . | . | .
Cc1cccc(NC(=O)c2ccc(S(=O)(=O)N3CCOCC3)cc2)n1 | -1 | -2 | 6 | 7 | 8 | . | . | .
CC(=O)OCCN(C)c1cc(SC(C)C)c2nonc2c1[N+](=O)[O-] | 4 | 6 | -1 | 25 | -8 | . | . | .
Cc1ccc(C(=O)COC(=O)c2cc(Cl)ccc2O)cc1[N+](=O)[O-] | -17 | 17 | 33 | 15 | 15 | . | . | .
COc1ccc([C@H]2CC(=O)C=C(c3ccc(SC)cc3)C2)cc1 | -5 | 10 | 10 | 20 | 71* | 47 | 0 | -11
C(=C\c1ccccc1)/CN1CCN(C(c2cccc3ccccc23)c2nnnn2Cc2ccccc2)CC1 (stereo unspecified) | . | 12 | . | . | 64* | 31 | 1 | 7
CCOC(=O)C1CCCN(C(=O)/C=C/c2ccc(Cl)cc2)C1 (stereo unspecified) | -1 | -6 | -2 | 19 | 46* | 22 | 0 | -7
CNC(=S)N1N=C(c2ccc(Br)cc2)CC1c1ccc(OC)cc1 (stereo unspecified) | -3 | 10 | 5 | 3 | 88* | 87* | -1 | -21
COc1ccc(NCC(=O)Nc2c(C)cccc2C)cc1S(=O)(=O)N1CCOCC1 | . | -2 | . | . | -4 | . | . | .
OC(COc1ccc(Cl)cc1)CN1CCCCC1 (stereo unspecified) | -1 | -2 | 1 | 8 | -6 | . | . | .
COc1ccc(/C=N/n2cnc3c(sc(=S)n3-c3ccccc3)c2=O)cc1 | -5 | 2 | -7 | 13 | 51* | 26 | -2 | -13
O=C(COc1ccc2ccccc2c1Br)N1CCN(c2ccccn2)CC1 | -3 | -2 | -4 | -6 | 52* | 7 | 1 | 4
CCOc1cc(/C=N/NC(=O)c2nnn(-c3nonc3N)c2C)ccc1OCc1ccc(F)cc1 | -1 | 0 | 19 | -11 | 52* | 34 | -1 | -12
CC(C)n1c(O)c(/C=C2\C=Nc3ccccc32)sc1=Nc1ccccc1 | 1 | -4 | 10 | 6 | 57* | 26 | 0 | -13
COCCOC(=O)c1c(NC(=O)CN2CCCc3ccccc32)sc(C(N)=O)c1C | -3 | -5 | 3 | -2 | 76* | 49 | 1 | -1
COc1ccc(NC2=CC(c3ccc(OC)c(OC)c3)N(c3ccc(OC)cc3)C2=O)cc1 (stereo unspecified) | -3 | -4 | 1 | 11 | 14 | . | . | .
O=C(CN(c1ccccc1)S(=O)(=O)c1ccccc1)NCCSc1nc2ccccc2s1 | -1 | 8 | 24 | -2 | 59* | 53* | 1 | -3
COc1cccc(OCCNc2cc(N3CCOCC3)ccc2[N+](=O)[O-])c1 | -3 | 12 | 13 | 13 | 44* | 33 | 0 | -3
O=C1C=C(c2ccc(O)cc2)C[C@@H](c2ccc3c(c2)OCO3)C1 | -3 | 6 | 0 | 18 | 16 | . | . | .
SMILES | APJ agonist | CXCR6 inh | APJ antag | CCR6 antag | EBI2 antag | EBI2 antag conf | EBI2 ag | bGal counter
COc1cc(/C=C/C(=O)N2CCN(C(=O)/C=C/c3cc(OC)c(OC)c(OC)c3)CC2)cc(OC)c1OC | -1 | -10 | -33 | 2 | 46* | 20 | -1 | -21
Cc1ccc(N(C)C(=O)N2CCN(S(=O)(=O)c3ccc(C)cc3)CC2)cc1 | 1 | -1 | 8 | 3 | 33 | . | . | .
COc1cccc2cc(C(=O)N3CCN(c4ccc(C)cc4C)CC3)c(=O)oc12 | 3 | 0 | 14 | -14 | 47* | 33 | 1 | 8
COc1ccc(OCCN2CCN(S(=O)(=O)c3ccccc3C#N)CC2)cc1 | 9 | -5 | 1 | 6 | 35 | . | . | .
COc1ccc(N2CCN(C(=O)COC(=O)CCOc3ccc(C)cc3)CC2)cc1 | 2 | 7 | 2 | 14 | 13 | . | . | .
COC(=O)c1ccc2[nH]c3c(c2c1)CC(C)CC3 (stereo unspecified) | 2 | -9 | 14 | -15 | 50* | 44 | -1 | -12
Cc1ccc(NC(=O)C2COc3ccccc3O2)cc1S(=O)(=O)N1CCCCC1 (stereo unspecified) | -2 | 4 | -15 | 11 | -6 | . | . | .
C/C(=N/NC(=O)c1ccncc1)C1=C(O)CC(C)(C)CC1=O | -1 | 25 | 0 | 5 | -8 | . | . | .
CCc1ccccc1NC(=O)CN1CCN(C(=O)C2CCN(C(=O)/C=C/c3ccccc3)CC2)CC1 | 0 | -1 | 6 | 7 | 77* | 52* | 1 | 1
Cc1nc(SC(C)C(=O)c2c(N)n(C)c(=O)n(C)c2=O)c2c(C)c(C)sc2n1 (stereo unspecified) | -2 | 5 | 6 | 0 | 47* | 51* | -1 | 7
CCN1CCN(c2ccc(S(=O)(=O)N3CCCCC3)cc2NC(=O)CCNC(C)=O)CC1 | . | -20 | . | 8 | -8 | . | . | .
Cc1cc(Cl)ccc1N(CC(=O)NCc1ccccc1)S(C)(=O)=O | 0 | -4 | -20 | 3 | -5 | . | . | .
O=C(NCCOc1ccc(Cl)cc1)c1cccc(S(=O)(=O)N2CCCC2)c1 | -2 | -6 | 15 | 15 | 56* | 47 | -1 | -10
